In the library only some 1.4% were active in any assay of this set; here they are far more common.
H9c2 protect: modulators protecting cardiomyocytes from myocardial damage. H9c2 cardiomyocytes, H2O2 injury protection, ATPLite, 2 h. protection from H2O2 cell death, % at 20 µM. 0.63% of 360,000 active;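 active = compounds giving at least 50% protection of heart cells from peroxide-induced death in the single-dose screen, raw or plate-pattern-corrected value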;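 also: 0% = DMSO wells with peroxide and 100% = DMSO wells without peroxide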
Tn7 DDE FP: DD(E)-Tn7 binding inhibition, primary FP screen; P02675; FP displacement of FITC-Tn7 peptide from fibrin DD(E); 0% = median of compound wells per plate; inhibition, % at 8.3 µM; 0.13% of 370,000 active; AID 720508;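 active = inhibition above the mean of compounds falling within the control limits plus 3 SD of them, cut at about 14% in these data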;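 also: 0% = plate median of compound wells and 100% = 10 µM Aha-Tn7 peptide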
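Assay system: Fibrin-DD(E) protein isolated from polymerized human fibrin clots; read-out basis: percent inhibition; medium: Tris/NaCl/CaCl2 buffer, pH 7.8; signal: FP measurement; incubation: 10 min plus 3 h, room temperature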
MT1-MMP act inh: inhibitors of human MT1-MMP activation | HT1080 RFP-PRO-GFP cells, GFP/RFP ratio fluorescence, overnight; percent of plate control window, DMSO zero | 0.061% of 360,000 active | P50281 | GFP/RFP ratio change, % at 20 µM;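 active = GFP/RFP ratio change of at least 30% with cell ATP level not reduced by more than half and red fluorescence within 50% of control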
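Assay system: RFP-PRO-GFP reporter HT1080 cells; read-out basis: GFP/RFP fluorescence ratio; benchmarks: DMSO wells and RFP-L50D-GFP cells; doses: 20 µM single dose, 1% DMSO; schedule: overnight cell settling, then overnight compound exposure, 37 °C, 5% CO2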
DDE Tn6 FP inh: DD(E)-Tn6 binding inhibition, primary FP screen. AID 720509. 0.21% of 370,000 active. Fibrin DD(E) TRITC-Tn6 fluorescence polarization displacement. P02675. inhibition, % at 8.3 µM;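 active = inhibition above a per-campaign cutoff: mean of compounds within control limits plus 3 SD, cut at about 15% in these data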;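 also: 0% = median of all compound wells on the plate and 100% = blocking peptide control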
DAGLB inh: blocks human DAGLB lipase activity. Q8NCG7. HEK293T DAGLB membrane lysate, EnzChek fluorogenic substrate. inhibition, % at 5.17 µM. 0.059% of 340,000 active. AID 504411; in the data active = inhibition above about 34%;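 also: 0% = enzyme with vehicle and 100% = wells lacking enzyme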
Target sequence (Q8NCG7 whole entry, looked up): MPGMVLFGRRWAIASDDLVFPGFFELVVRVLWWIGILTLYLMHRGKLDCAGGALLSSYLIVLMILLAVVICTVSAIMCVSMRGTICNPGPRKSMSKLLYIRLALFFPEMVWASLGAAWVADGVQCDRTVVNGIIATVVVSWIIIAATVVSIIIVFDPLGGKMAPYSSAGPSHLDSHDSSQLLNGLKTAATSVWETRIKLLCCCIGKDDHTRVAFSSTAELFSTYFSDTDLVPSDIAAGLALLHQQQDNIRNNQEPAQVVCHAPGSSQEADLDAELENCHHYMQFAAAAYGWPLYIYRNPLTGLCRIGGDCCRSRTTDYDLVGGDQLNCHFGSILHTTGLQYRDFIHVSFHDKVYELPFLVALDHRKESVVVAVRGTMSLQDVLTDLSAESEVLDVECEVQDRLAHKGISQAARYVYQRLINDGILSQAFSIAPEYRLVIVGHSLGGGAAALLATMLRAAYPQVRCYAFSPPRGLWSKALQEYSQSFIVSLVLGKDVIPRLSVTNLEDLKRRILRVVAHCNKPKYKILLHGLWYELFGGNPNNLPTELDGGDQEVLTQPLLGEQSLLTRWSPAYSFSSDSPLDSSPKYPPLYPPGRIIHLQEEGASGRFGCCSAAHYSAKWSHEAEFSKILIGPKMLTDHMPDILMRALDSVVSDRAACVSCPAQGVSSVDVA
TAG inh: inhibitors of triacylglycerol accumulation. H9c2 cells, Nile Red lipid (TAG) fluorescence; cells loaded with 200 µM oleic acid. inhibition, % at 12.5 µM. 0.66% of 230,000 active. AID 651582;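 active = pattern-corrected inhibition of lipid staining of at least 50% with the nuclear-stain viability signal not falling by more than 50%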;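 also: 0% = DMSO wells and 100% = triacsin C control wells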
Starred values were filed as active, the others as inactive.

`CC1(C)CC(=O)C2=C(C1)N(CCN1CCOCC1)C1=C(C(=O)CC(C)(C)C1)C2c1ccc(Cl)cc1` gave H9c2 protect 51.5*, Tn7 DDE FP 4.3, MT1-MMP act inh -5.5, DDE Tn6 FP inh 6.6, DAGLB inh 2.4 and TAG inh 32.4.
`Cc1ccsc1CN(C)CC(=O)Nc1ccc([N+](=O)[O-])cc1Cl` gave H9c2 protect 5.0, Tn7 DDE FP 5.2, MT1-MMP act inh 1.1, DDE Tn6 FP inh 1.4 and DAGLB inh -16.9.
For NC(=O)c1c(NC(=O)Cn2nc(C(=O)O)c3ccccc3c2=O)sc2c1CCC2 the results were H9c2 protect 54.3*, Tn7 DDE FP -2.5, MT1-MMP act inh 2.2, DDE Tn6 FP inh -2.1, DAGLB inh 3.1 and TAG inh -2.7.
C/C(=N\NC(=O)c1cc(-c2cccc(OC(C)C)c2)nc2ccccc12)c1cccnc1 was read as H9c2 protect -3.5, Tn7 DDE FP 4.5, MT1-MMP act inh 2.7, DDE Tn6 FP inh -3.0, DAGLB inh -3.8 and TAG inh -17.1.
O=S(=O)(CC1NCc2cc(F)ccc21)NC1CCCC1 (centres undefined) was read as Tn7 DDE FP -0.1 and DDE Tn6 FP inh -3.2.
COc1cc(C(=O)N/N=C(\c2ccccc2)c2ccccn2)cc(OC)c1OC was read as H9c2 protect 78.0*, Tn7 DDE FP -5.0, MT1-MMP act inh 0.6, DDE Tn6 FP inh 4.8, DAGLB inh 4.9 and TAG inh 19.3.
`COc1ccc(N(CC(=O)Nc2cccc(C(C)=O)c2)S(=O)(=O)c2ccc(NC(C)=O)cc2)cc1` gave H9c2 protect 73.0*, Tn7 DDE FP 6.4, MT1-MMP act inh 2.1, DDE Tn6 FP inh -4.5 and DAGLB inh 1.4.
`COC(=O)c1cc(OC)c(OC)cc1NC(=O)c1ccc(OC)c(OC)c1` gave H9c2 protect 51.9*, Tn7 DDE FP -9.7, MT1-MMP act inh -8.4, DDE Tn6 FP inh 3.4, DAGLB inh -2.4 and TAG inh 11.8.
Screening COc1cc2oc3ccc(C#Cc4ccccn4)cc3c(=O)c2cc1OC returned H9c2 protect 66.2*, Tn7 DDE FP 6.9, MT1-MMP act inh 3.2, DDE Tn6 FP inh 4.3, DAGLB inh 1.0 and TAG inh 3.6.
For COc1ccc2ccccc2c1/C=N/NC(=S)Nc1cc(S(=O)(=O)N2CCOCC2)ccc1N1CCOCC1 the results were H9c2 protect -0.2, Tn7 DDE FP 8.4, MT1-MMP act inh 5.5, DDE Tn6 FP inh 5.3 and DAGLB inh 1.6.
For COc1cc(/C=C/C(=O)CC(=O)/C=C/c2ccc(O)c(OC)c2)ccc1O the results were H9c2 protect 75.1*, Tn7 DDE FP -2.5, MT1-MMP act inh -38.7, DDE Tn6 FP inh -2.7, DAGLB inh -18.4 and TAG inh 14.3.
For COc1cc(C(=O)NNC(=O)c2ccc3ccccc3n2)cc(OC)c1OC the results were H9c2 protect 60.6*, Tn7 DDE FP 0.1, MT1-MMP act inh 3.2, DDE Tn6 FP inh 1.9, DAGLB inh 2.7 and TAG inh 14.4.
`O=C(Nc1ccc(F)cc1)OC1CC2CC1[C@H]1CCCCN1C2` (some centres undefined) gave Tn7 DDE FP 4.2 and DDE Tn6 FP inh -5.5.
Screening Cc1sc2nc(CSCC(=O)N(C)c3ccccc3)[nH]c(=O)c2c1C returned H9c2 protect 65.5*, Tn7 DDE FP 6.5, MT1-MMP act inh -9.0, DDE Tn6 FP inh 1.9 and DAGLB inh -0.2.
For Cn1c(O)c(C=Nc2ccc(N3CCOCC3)cc2)c(=O)n(C)c1=S the results were H9c2 protect 9.9, Tn7 DDE FP -1.2, MT1-MMP act inh -4.5, DDE Tn6 FP inh 3.4, DAGLB inh 1.5 and TAG inh -8.0.
`Clc1nc2sccn2c1/C=N/n1cnc2ccccc21` gave H9c2 protect 65.8*, Tn7 DDE FP 8.8, MT1-MMP act inh 10.3, DDE Tn6 FP inh -5.9 and DAGLB inh 0.0.
Screening O=C(COC(=O)Cc1n[nH]c(=O)c2ccccc12)Nc1ncc(Cl)cc1Cl returned H9c2 protect 66.8*, Tn7 DDE FP 2.3, MT1-MMP act inh 0.1, DDE Tn6 FP inh -3.8, DAGLB inh 1.6 and TAG inh -6.8.
Screening CN1CCN(c2cc(=O)n(C3CCCCC3)c(=O)[nH]2)CC1 returned H9c2 protect -6.0, Tn7 DDE FP 0.8, MT1-MMP act inh -2.5, DDE Tn6 FP inh -3.0, DAGLB inh -0.6 and TAG inh -14.2.
COc1ccc(OC)c(Nc2nc(N)nc(-c3cc4ccccc4o3)n2)c1 was read as H9c2 protect 56.1*, Tn7 DDE FP -4.9, MT1-MMP act inh -11.8, DDE Tn6 FP inh 4.6, DAGLB inh -5.8 and TAG inh 29.9.
`CC(C)CN1C(=O)[C@]2(CC(=O)N(C)C2c2ccccc2)c2cc(-n3cc(CN(C)C)nn3)ccc21` (some centres undefined) gave Tn7 DDE FP -7.8 and DDE Tn6 FP inh 6.6.
COC(=O)[C@]12CCCCC=C1N(Cc1ccc(OC)cc1)C(=O)[C@@H]2CC(=O)NCCC(C)C was read as Tn7 DDE FP 2.6 and DDE Tn6 FP inh -5.4.
COCCN1C(=O)C2=C(C1=O)C1N(C)c3ccccc3[C@@]13C[C@@H](CO)N(C(C)=O)C3=N2 (some centres undefined) was read as Tn7 DDE FP 4.9 and DDE Tn6 FP inh -1.1.
Nc1ccc2c3c(cccc13)C(=O)N(c1ccccc1)C2=O was read as H9c2 protect 1.0, Tn7 DDE FP -2.6, MT1-MMP act inh -122.3, DDE Tn6 FP inh 10.8, DAGLB inh -200.8 and TAG inh -9.9.
For O=C(CN1C(=O)COc2ccc(S(=O)(=O)N3CCOCC3)cc21)Nc1cccc(Cl)c1 the results were H9c2 protect 3.4, Tn7 DDE FP -2.6, MT1-MMP act inh -0.5, DDE Tn6 FP inh 2.7 and DAGLB inh 1.0.
NC(=O)c1nsc(C(=O)N(Cc2ccco2)C(C(=O)NCc2ccc(F)cc2)c2ccc(O)cc2)c1N (centres undefined) was read as H9c2 protect 53.7*, Tn7 DDE FP 0.6, MT1-MMP act inh -4.0, DDE Tn6 FP inh 3.3 and DAGLB inh 0.9.
`COc1cc(C(=O)Nc2cccc(-c3nnc(-c4ccco4)o3)c2)ccc1OC(C)=O` gave H9c2 protect 79.2*, Tn7 DDE FP -3.2, MT1-MMP act inh 5.9, DDE Tn6 FP inh 2.4, DAGLB inh -4.7 and TAG inh 12.4.
`COc1cccc(C(=O)Nc2cc(C)c3c(=O)oc4ccccc4c3n2)c1` gave H9c2 protect 90.4*, Tn7 DDE FP -10.2, MT1-MMP act inh -3.3, DDE Tn6 FP inh -1.9, DAGLB inh 1.2 and TAG inh 2.0.
Screening CC(=O)NC(c1cc(F)c2cccnc2c1O)C1CC1 (centres undefined) returned H9c2 protect 55.3*, Tn7 DDE FP -1.4, MT1-MMP act inh 3.9, DDE Tn6 FP inh 5.7, DAGLB inh 1.3 and TAG inh 26.2.
CC(=NNC(=S)N1CCCC1)c1ccccn1 was read as H9c2 protect 20.0, Tn7 DDE FP 1.1, MT1-MMP act inh 5.9, DDE Tn6 FP inh -4.6, DAGLB inh 8.5 and TAG inh 22.6.

Screens as filed in PubChem.
